The target in data set [1] is T1, Gonadotropin-releasing hormone receptor (Homo sapiens, UniProt P30968).
T1 sequence (P30968 whole entry): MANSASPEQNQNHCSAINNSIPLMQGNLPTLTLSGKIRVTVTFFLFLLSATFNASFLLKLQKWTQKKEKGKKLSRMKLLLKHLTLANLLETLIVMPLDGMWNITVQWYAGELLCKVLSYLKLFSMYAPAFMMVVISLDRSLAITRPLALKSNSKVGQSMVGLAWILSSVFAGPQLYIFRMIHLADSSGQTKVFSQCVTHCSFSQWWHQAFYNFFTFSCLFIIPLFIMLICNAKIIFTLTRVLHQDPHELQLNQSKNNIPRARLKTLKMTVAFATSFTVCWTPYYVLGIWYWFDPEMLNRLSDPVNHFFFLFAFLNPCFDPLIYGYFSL
As to the kind of experiment: Binding affinity towards human gonadotropin releasing hormone receptor using des-Gly10[125I]Tyr5,D-Leu6,NMeLeu7,Pro9-NEt]GnRH as radioligand expressed in HEK293 cells. It is filed as cell-based. The method in brief:
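Competitive displacement at cloned human GnRH receptor expressed in HEK293 cells, 96-well filtration format. Three to eight independent experiments.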

Data set [2] in a line: Half life in mouse. The class given is ADME, organism-based. The settings on record: in vivo. Summed up:
(§1)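 Mice dosed orally and intravenously at 10 mg/kg. Pharmacokinetic parameters derived from plasma exposure after each route.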

Data set [3] in a line: Volume of distribution in mouse. The class given is ADME, organism-based. The note with it: in vivo. Summed up:
as §1

Data set [4] can be described thus: Bioavailability in mouse. It is filed as ADME, organism-based. The settings on record: in vivo. Summed up:
as §1

Data set [5] can be described thus: Clearance in mouse. The class given is ADME, organism-based. The settings on record: in vivo. Summed up: as §1
A short description of data set [6]: Inhibitory concentration of compound against GnRH stimulated calcium flux in transfected cells. The class given is functional, cell-based. Summed up:
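GnRH-stimulated Ca2+ flux measured in hGnRH receptor-transfected cells. Inhibition tested across a concentration series, with IC50 taken from the dose-response curve.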
(A change in cytosolic calcium serves as a functional read-out for many receptors and channels.)

In data set [7] the target is T2, Gonadotropin-releasing hormone receptor (Rattus norvegicus, UniProt P30969).
T2 sequence (P30969 whole entry): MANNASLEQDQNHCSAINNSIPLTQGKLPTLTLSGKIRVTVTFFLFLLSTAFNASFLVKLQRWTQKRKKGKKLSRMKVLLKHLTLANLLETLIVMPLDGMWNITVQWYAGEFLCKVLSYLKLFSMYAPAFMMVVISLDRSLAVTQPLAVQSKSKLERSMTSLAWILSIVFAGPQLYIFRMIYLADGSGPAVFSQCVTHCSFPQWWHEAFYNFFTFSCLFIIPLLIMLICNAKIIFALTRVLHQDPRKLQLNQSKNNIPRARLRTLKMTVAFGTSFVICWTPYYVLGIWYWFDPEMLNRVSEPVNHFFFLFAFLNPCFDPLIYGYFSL
As to the kind of experiment: Tested for binding affinity towards rat gonadotropin releasing hormone receptor.

With `COc1cccc(-c2c(C)n(Cc3c(F)cccc3F)c(=O)n(C[C@H](C)N)c2=O)c1F`, the Ki (as a rule, a measure of affinity in units of concentration, obtained from inhibition or displacement) in data set [1] was over 10 µM.
On the same count and under the same terms, the result for `COc1cccc(-c2c(C)n(Cc3c(F)cccc3F)c(=O)n(C[C@H](NC(C)C)C3CCCC3)c2=O)c1F` reads 0.012 µM; that for `COc1cccc(-c2c(C)n(Cc3c(F)cccc3F)c(=O)n(C[C@@H](CC(C)C)NC(C)C)c2=O)c1F`, 0.012 µM.
Regarding `COc1cccc(-c2c(C)n(Cc3c(F)cccc3F)c(=O)n(C[C@H](N)CC(C)C)c2=O)c1F`, the half-life (commonly the time in which the quantity being followed falls by half) in data set [2] is 42 min. Also, the Vd (as a rule, the apparent volume that relates the amount in the body to the concentration in plasma or blood) in data set [3] was 3.9 L/kg. In data set [4], the bioavailability – broadly, the share of a dose that reaches the circulation, judged against a reference dose that is usually intravenous – came to 6%. In data set [1], this molecule registered a Ki of 0.0064 µM. The clearance (in general, the volume of plasma or blood freed of the substance per unit of time) in data set [5] is 65.7 mL/min/kg.
In turn, `COc1cccc(-c2c(C)n(Cc3c(F)cccc3F)c(=O)n(C[C@@H](C)N)c2=O)c1F` gave a Ki in data set [1] of 0.595 µM.
In data set [1], `COc1cccc(-c2c(C)n(Cc3c(F)cccc3F)c(=O)n(C[C@@H](C3CCCC3)N(C)C)c2=O)c1F` displayed a Ki of 0.0006 µM. Against the preceding molecule, the Ki is about 990-fold lower.
The same measure, in the same setting: under `COc1cccc(-c2c(C)n(Cc3c(F)cccc3F)c(=O)n(C[C@H](Cc3ccccc3)N(C)C)c2=O)c1F` stands 0.0079 µM; under `COc1cccc(-c2c(C)n(Cc3c(F)cccc3F)c(=O)n(C[C@@H](N)C(C)C)c2=O)c1F`, 0.973 µM; under `COc1cccc(-c2c(C)n(Cc3c(F)cccc3F)c(=O)n(C[C@@H](N)CC(C)C)c2=O)c1F`, 0.039 µM.
In data set [1], `COc1cccc(-c2c(C)n(Cc3c(F)cccc3F)c(=O)n(C[C@H](C3CCCC3)N(C)C)c2=O)c1F` registered a Ki of 0.0024 µM.
Same read-out and setting: under `COc1cccc(-c2c(C)n(Cc3c(F)cccc3F)c(=O)n(C[C@H](N)Cc3ccccc3)c2=O)c1F` stands 0.066 µM.
On the same count and under the same terms, the result for `CN[C@H](CC(C)C)Cn1c(=O)c(-c2cccc(OC)c2F)c(C)n(Cc2c(F)cccc2F)c1=O` reads 0.0012 µM; that for `COc1cccc(-c2c(C)n(Cc3c(F)cccc3F)c(=O)n(C[C@H](NC(C)C)C3CCCCC3)c2=O)c1F`, 0.023 µM.
Same read-out and setting: the result for `COc1cccc(-c2c(C)n(Cc3c(F)cccc3F)c(=O)n(C[C@H](N)C(C)C)c2=O)c1F` reads 0.051 µM.
Molecule `COc1cccc(-c2c(C)n(Cc3c(F)cccc3F)c(=O)n(C[C@H](N)C3CCCCC3)c2=O)c1F` showed a half-life in data set [2] of 78 min. Besides, the Vd in data set [3] amounted to 7.3 L/kg. Besides, the bioavailability in data set [4] turned out to be 11%. For the same molecule, in data set [1], the Ki was determined as 0.0065 µM. Also, the IC50 (in general, the point on the concentration scale where inhibition reaches its midpoint) in data set [6] was 0.06 µM. In data set [5], the clearance was found to be 65.4 mL/min/kg.
`COc1cccc(-c2c(C)n(Cc3c(F)cccc3F)c(=O)n(C[C@@H](N)CCc3ccccc3)c2=O)c1F` returned a Ki in data set [1] of 0.965 µM.
`COc1cccc(-c2c(C)n(Cc3c(F)cccc3F)c(=O)n(C[C@H](C)NCc3ccccc3)c2=O)c1F` had a half-life in data set [2] of 66 min. In data set [3], this molecule had a Vd of 7.9 L/kg. Moreover, in data set [4], the bioavailability amounted to 3%. The molecule further gave a Ki in data set [1] of 0.051 µM. Also, in data set [5], the clearance is 81.3 mL/min/kg.
Molecule `COc1cccc(-c2c(C)n(Cc3c(F)cccc3F)c(=O)n(C[C@@H](N)C3CCCC3)c2=O)c1F` showed a Ki in data set [1] of 0.094 µM.
Take `COc1cccc(-c2c(C)n(Cc3c(F)cccc3F)c(=O)n(C[C@@H](N)Cc3ccccc3)c2=O)c1F`: the half-life in data set [2] was 54 min. Further, in data set [3], the Vd came out at 4.9 L/kg. Further, in data set [4], the bioavailability came to 11%. Moreover, the Ki in data set [1] was found to be 0.016 µM. Also, the clearance in data set [5] is 65.6 mL/min/kg.
As to `COc1cccc(-c2c(C)n(Cc3c(F)cccc3F)c(=O)n(C[C@H](N)C3CCCC3)c2=O)c1F`, the affinity in data set [1] corresponds to a Ki of 0.01 µM.
On the same count and under the same terms, the result for `COc1cccc(-c2c(C)n(Cc3c(F)cccc3F)c(=O)n(C[C@H](N)CC(C)(C)C)c2=O)c1F` reads 0.071 µM; that for `COc1cccc(-c2c(C)n(Cc3c(F)cccc3F)c(=O)n(CC(N)C3CCCCC3)c2=O)c1F` (single isomer, unassigned), 0.046 µM.
With `CN[C@@H](Cc1ccccc1)Cn1c(=O)c(-c2cccc(OC)c2F)c(C)n(Cc2c(F)cccc2F)c1=O`, the half-life in data set [2] was 48 min. For the same molecule, in data set [3], the volume of distribution (Vd) was 6.9 L/kg. The same molecule displayed a bioavailability in data set [4] of 42%. Moreover, the Ki in data set [1] was 0.0081 µM; in data set [7], 11 µM. Moreover, the IC50 in data set [6] was 0.02 µM. The same molecule showed a clearance in data set [5] of 97.2 mL/min/kg.
As for `COc1cccc(-c2c(C)n(Cc3c(F)cccc3F)c(=O)n(C[C@@H](C3CCCCC3)N(C)C)c2=O)c1F`, in data set [1], the Ki amounted to 0.0041 µM. In other words, the single-digit nanomolar range.

(Values after ChEMBL document CHEMBL1148344, “3-(2-aminoalkyl)-1-(2,6-difluorobenzyl)-5- (2-fluoro-3-methoxyphenyl)-6-methyl-uracils as orally bioavailable antagonists of the human gonadotropin releasing hormone receptor” (J Med Chem, 2004).)
